Data reported in ChEMBL document CHEMBL1127618, “A novel nonpeptide HIV-1 protease inhibitor: elucidation of the binding mode and its application in the design of related analogs” (J Med Chem, 1994).
pIC50: −log10 of the molar value.

Molecular target: Human immunodeficiency virus type 1 protease (Human immunodeficiency virus 1, UniProt Q72874)
Assay: Inhibition of HIV-1 protease
Outline: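 HIV-1 protease at 6.0 nM final added to inhibitor plus 40 μM undecapeptide substrate H-His-Lys-Ala-Arg-Val-Leu-(p-NO2)Phe-Glu-Ala-Nle-Ser-NH2, 1.0% DMSO, in 80 mM NaOAc, 160 mM NaCl, 1.0 mM EDTA, 1.0 mM DTT, 0.1% PEG 8000, pH 4.7, 37 °C. Inhibitor at […]. After 5 min, quenched with 2% TFA. Substrate and product resolved by reversed-phase HPLC (A220). % control from % conversion gives IC50.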

| Compound | pIC50 |
| --- | --- |
| O=c1oc2ccccc2c(O)c1CCCOCc1ccccc1 | 4.42 |
| NC(=O)c1cccc(OCCCc2c(O)oc3ccccc3c2=O)c1 | 5.41 |
| O=C(O)c1cccc(OCCCc2c(O)oc3ccccc3c2=O)c1 | 5.15 |
| O=c1oc2ccccc2c(O)c1CCCN(Cc1ccccc1)c1ccccc1 | 4.89 |
| O=c1oc2ccccc2c(O)c1CCCOC1CCCCC1 | 4.49 |
| O=c1oc2ccccc2c(O)c1CCCOc1cccc(Cl)c1 | 5.85 |
| COc1ccccc1CCCCc1c(O)oc2ccccc2c1=O | 5.77 |
| COc1ccccc1CCCCc1c(O)oc2cc(OCc3ccccc3)ccc2c1=O | < 4.00 |
| O=c1oc2ccccc2c(O)c1CCOCc1ccccc1 | 5.40 |
| O=c1oc2ccccc2c(O)c1CCOc1ccccc1 | 4.28 |
| COc1ccccc1OCCCc1c(O)oc2ccccc2c1=O | 4.36 |
| O=c1oc2ccccc2c(O)c1CCCOc1ccccc1 | 5.64 |
| COc1ccccc1CCCCc1c(O)c2ccc(O)cc2oc1=O | 6.28 |
| Nc1cccc(OCCCc2c(O)oc3ccccc3c2=O)c1 | 5.19 |
| O=c1oc2ccccc2c(O)c1CCCN(c1ccccc1)c1ccc(F)cc1 | 5.26 |
| O=c1oc2ccccc2c(O)c1CCCOc1cccc([N+](=O)[O-])c1 | 5.40 |
| N#Cc1cccc(OCCCc2c(O)c3ccccc3oc2=O)c1 | 6.17 |
| O=c1[nH]c2ccccc2c(O)c1CCCOc1ccccc1 | < 3.70 |
| O=c1c(CCCOc2cccc(CO)c2)c(O)oc2ccccc12 | 5.64 |
| O=c1oc2ccccc2c(O)c1SCCOc1ccccc1 | 4.62 |
| O=C(CCc1c(O)c2ccccc2oc1=O)c1ccccc1 | 4.05 |
| O=c1oc2ccccc2c(O)c1CCCCOc1ccccc1 | < 4.00 |
| O=c1oc2ccccc2c(O)c1CCCSc1ccccc1 | 4.59 |
| CCOC(=O)c1cccc(OCCCc2c(O)oc3ccccc3c2=O)c1 | 5.85 |
| COc1ccc2c(O)c(CCCCc3ccccc3OC)c(=O)oc2c1 | 5.48 |
| O=c1c(CCCO)c(O)oc2ccccc12 | 4.07 |
| COc1ccc(CCCCc2c(O)oc3ccccc3c2=O)cc1 | < 4.00 |
| O=c1oc2ccccc2c(O)c1CCCCc1ccccc1 | 3.96 |
| O=c1c(CC/C(=N/O)c2ccccc2)c(O)oc2ccccc12 | 4.15 |
